Activity calls are given as the source filed them.
Test system: Aorta
Assay: Vasorelaxant activity in potassium depolarized guinea pig aortic strip assessed as inhibition of calcium-induced contraction at 100 uM
Assay type: functional
Conditions: Cavia porcellus

Compound | inhibition at 100 µM [%]
COc1ccc2c(c1)nc(-c1ccccc1)c(=O)n2C[C@H]1CCCN2CCCC[C@@H]12 | 11
COc1cc(NC(C)=O)c(Cl)cc1C(=O)NC[C@@H]1CCCN2CCCC[C@H]12 | 4

Test system: not listed separately
Assay: Antiarrhythmic activity in sinusoidal alternating current-induced guinea pig left atrium assessed as increase in current strength at which extra beats occur at 50 uM measured every 30 mins
Assay type: functional, Cavia porcellus, Cardiac atrium
Conditions: not given
Outline: (§1)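 Isolated guinea pig left atria, electrically driven at 1 Hz, were exposed to sinusoidal alternating current to induce arrhythmia. The read-out was the rise in the ac-arrhythmia threshold over concentrations up to 100 μM.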

Compound | Activity [%]
COc1ccc2c(c1)nc(-c1ccccc1)c(=O)n2C[C@H]1CCCN2CCCC[C@@H]12 | 30

Species: Cavia porcellus
Assay: Negative inotropic activity in guinea pig longitudinal smooth muscle assessed as inhibition of calcium-induced contraction at 1 uM
Assay type: functional
Conditions: not given

Compound | inhibition
COc1cc(NC(C)=O)c(Cl)cc1C(=O)NC[C@@H]1CCCN2CCCC[C@H]12 | inactive

Test system: not listed separately
Assay: Cardioprotective effect in Langendorff perfused guinea pig spontaneously beating […] assessed as intraventicular conduction time at 0.1 uM (RVb = 19 to 24 +/- 1 to 2 ms)
Assay type: functional
Conditions: Cavia porcellus
Outline: (§2)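 Whole guinea pig hearts were Langendorff-perfused and their ECG recorded at graded concentrations. Intervals read were PR (atrioventricular conduction time), QT (ventricular action potential duration) and QRS (intraventricular conduction time).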

Compound | intraventricular conduction time [ms]
COc1cc(NC(C)=O)c(Cl)cc1C(=O)NC[C@@H]1CCCN2CCCC[C@H]12 | 21

Test system: Heart
Assay: Cardioprotective effect in Langendorff perfused guinea pig spontaneously beating […] assessed as heart rat at 0.01 uM (RVb = 175 to 190 +/- 5 to 11 bpm)
Assay type: functional, Cavia porcellus
Conditions: not given

Compound | Activity [bpm]
COc1cc(NC(C)=O)c(Cl)cc1C(=O)NC[C@@H]1CCCN2CCCC[C@H]12 | 170

Test system: not listed separately
Assay: Negative chronotropic activity against potassium-induced contraction in guinea pig left atrium assessed as decrease atrial rate at 100 uM relative to control
Assay type: functional, Cavia porcellus, Cardiac atrium
Design: scale not given: the % may be the effect or the level left
Conditions: not given

Compound | Activity [%]
COc1cc(NC(C)=O)c(Cl)cc1C(=O)NC[C@@H]1CCCN2CCCC[C@H]12 | 6

Test system: not listed separately
Assay: Antiarrhythmic activity in sinusoidal alternating current-induced guinea pig left atrium assessed as increase in current strength at which extra beats occur measured every 30 mins
Assay type: functional, tissue-based
Conditions: Cavia porcellus, Cardiac atrium, 0.5 h
Outline: as §1

Compound | EC50 [nM]
COc1cc(NC(C)=O)c(Cl)cc1C(=O)NC[C@@H]1CCCN2CCCC[C@H]12 | 240

Test system: Aorta
Assay: Negative inotropic activity in potassium depolarized guinea pig aortic strip assessed as inhibition of calcium-induced contraction at 1 uM
Assay type: functional, tissue-based
Conditions: Cavia porcellus

Compound | inhibition
COc1cc(NC(C)=O)c(Cl)cc1C(=O)NC[C@@H]1CCCN2CCCC[C@H]12 | inactive

Test system: not listed separately
Assay: Cardioprotective effect in Langendorff perfused guinea pig spontaneously beating […] assessed as duration of ventricular action potential at 0.1 uM (RVb = 140 to 161 +/- 2 to 8 ms)
Assay type: functional, Cavia porcellus, Cardiac ventricle
Conditions: not given
Outline: as §2

Compound | Activity [ms]
COc1cc(NC(C)=O)c(Cl)cc1C(=O)NC[C@@H]1CCCN2CCCC[C@H]12 | 150

Test system: not listed separately
Assay: Cardioprotective effect in Langendorff perfused guinea pig spontaneously beating […] assessed as atrioventicular conduction time at 10 uM (RVb = 50 to 55 +/- 1 to 4 ms)
Assay type: functional
Conditions: Cavia porcellus
Outline: as §2

Compound | AV conduction time [ms]
COc1cc(NC(C)=O)c(Cl)cc1C(=O)NC[C@@H]1CCCN2CCCC[C@H]12 | 56

Test system: not listed separately
Assay: Cardioprotective effect in Langendorff perfused guinea pig spontaneously beating […] assessed as intraventicular conduction time at 0.01 uM (RVb = 19 to 24 +/- 1 to 2 ms)
Assay type: functional
Conditions: Cavia porcellus
Outline: as §2

Compound | intraventricular conduction time [ms]
COc1cc(NC(C)=O)c(Cl)cc1C(=O)NC[C@@H]1CCCN2CCCC[C@H]12 | 20

Test system: not listed separately
Assay: Cardioprotective effect in Langendorff perfused guinea pig spontaneously beating […] assessed as duration of ventricular action potential at 10 uM (RVb = 140 to 161 +/- 2 to 8 ms)
Assay type: functional, Cavia porcellus, Cardiac ventricle
Conditions: not given
Outline: as §2

Compound | Activity [ms]
COc1cc(NC(C)=O)c(Cl)cc1C(=O)NC[C@@H]1CCCN2CCCC[C@H]12 | 155

Test system: Heart
Assay: Cardioprotective effect in Langendorff perfused guinea pig spontaneously beating […] assessed as heart rat at 0.001 uM (RVb = 175 to 190 +/- 5 to 11 bpm)
Assay type: functional, Cavia porcellus
Conditions: not given

Compound | Activity [bpm]
COc1cc(NC(C)=O)c(Cl)cc1C(=O)NC[C@@H]1CCCN2CCCC[C@H]12 | 172

Test system: not listed separately
Assay: Cardioprotective effect in Langendorff perfused guinea pig spontaneously beating […] assessed as atrioventicular conduction time at 0.1 uM (RVb = 50 to 55 +/- 1 to 4 ms)
Assay type: functional
Conditions: Cavia porcellus
Outline: as §2

Compound | AV conduction time [ms]
COc1cc(NC(C)=O)c(Cl)cc1C(=O)NC[C@@H]1CCCN2CCCC[C@H]12 | 53

Test system: not listed separately
Assay: Cardioprotective effect in Langendorff perfused guinea pig spontaneously beating […] assessed as atrioventicular conduction time at 0.001 uM (RVb = 50 to 55 +/- 1 to 4 ms)
Assay type: functional
Conditions: Cavia porcellus
Outline: as §2

Compound | AV conduction time [ms]
COc1cc(NC(C)=O)c(Cl)cc1C(=O)NC[C@@H]1CCCN2CCCC[C@H]12 | 52

Test system: Heart
Assay: Cardioprotective effect in Langendorff perfused guinea pig spontaneously beating […] assessed as heart rat at 1 uM (RVb = 175 to 190 +/- 5 to 11 bpm)
Assay type: functional, Cavia porcellus
Conditions: not given

Compound | Activity [bpm]
COc1cc(NC(C)=O)c(Cl)cc1C(=O)NC[C@@H]1CCCN2CCCC[C@H]12 | 167

Test system: not listed separately
Assay: Cardioprotective effect in Langendorff perfused guinea pig spontaneously beating […] assessed as atrioventicular conduction time at 1 uM (RVb = 50 to 55 +/- 1 to 4 ms)
Assay type: functional
Conditions: Cavia porcellus
Outline: as §2

Compound | AV conduction time [ms]
COc1cc(NC(C)=O)c(Cl)cc1C(=O)NC[C@@H]1CCCN2CCCC[C@H]12 | 56

Test system: not listed separately
Assay: Cardioprotective effect in Langendorff perfused guinea pig spontaneously beating […] assessed as intraventicular conduction time at 1 uM (RVb = 19 to 24 +/- 1 to 2 ms)
Assay type: functional
Conditions: Cavia porcellus
Outline: as §2

Compound | intraventricular conduction time [ms]
COc1cc(NC(C)=O)c(Cl)cc1C(=O)NC[C@@H]1CCCN2CCCC[C@H]12 | 22

Test system: not listed separately
Assay: Negative inotropic activity against potassium-induced contraction in guinea pig left atrium assessed as decrease in developed tension at 10 uM relative to control
Assay type: functional, Cavia porcellus, Cardiac atrium
Design: scale not given: the % may be the effect or the level left
Conditions: not given

Compound | Activity [%]
COc1ccc2c(c1)nc(-c1ccccc1)c(=O)n2C[C@H]1CCCN2CCCC[C@@H]12 | 85

Test system: not listed separately
Assay: Cardioprotective effect in Langendorff perfused guinea pig spontaneously beating […] assessed as duration of ventricular action potential at 0.01 uM (RVb = 140 to 161 +/- 2 to 8 ms)
Assay type: functional, Cavia porcellus, Cardiac ventricle
Conditions: not given
Outline: as §2

Compound | Activity [ms]
COc1cc(NC(C)=O)c(Cl)cc1C(=O)NC[C@@H]1CCCN2CCCC[C@H]12 | 141

Test system: not listed separately
Assay: Negative inotropic activity against potassium-induced contraction in guinea pig left atrium assessed as decrease in developed tension at 5 uM relative to control
Assay type: functional, Cavia porcellus, Cardiac atrium
Design: scale not given: the % may be the effect or the level left
Conditions: not given

Compound | Activity [%]
COc1cc(NC(C)=O)c(Cl)cc1C(=O)NC[C@@H]1CCCN2CCCC[C@H]12 | 93

Test system: Heart
Assay: Cardioprotective effect in Langendorff perfused guinea pig spontaneously beating […] assessed as heart rat at 10 uM (RVb = 175 to 190 +/- 5 to 11 bpm)
Assay type: functional, Cavia porcellus
Conditions: not given

Compound | Activity [bpm]
COc1cc(NC(C)=O)c(Cl)cc1C(=O)NC[C@@H]1CCCN2CCCC[C@H]12 | 165

Test system: not listed separately
Assay: Negative inotropic activity against potassium-induced contraction in guinea pig left atrium assessed as decrease in developed tension
Assay type: functional, tissue-based
Conditions: Cavia porcellus, Cardiac atrium

Compound | EC50 [nM]
COc1ccc2c(c1)nc(-c1ccccc1)c(=O)n2C[C@H]1CCCN2CCCC[C@@H]12 | 31
COc1cc(NC(C)=O)c(Cl)cc1C(=O)NC[C@@H]1CCCN2CCCC[C@H]12 | 18

Test system: not listed separately
Assay: Cardioprotective effect in Langendorff perfused guinea pig spontaneously beating […] assessed as duration of ventricular action potential at 0.001 uM (RVb = 140 to 161 +/- 2 to 8 ms)
Assay type: functional, Cavia porcellus, Cardiac ventricle
Conditions: not given
Outline: as §2

Compound | Activity [ms]
COc1cc(NC(C)=O)c(Cl)cc1C(=O)NC[C@@H]1CCCN2CCCC[C@H]12 | 139

Test system: not listed separately
Assay: Negative chronotropic activity against potassium-induced contraction in guinea pig left atrium assessed as decrease atrial rate
Assay type: functional, tissue-based
Conditions: Cavia porcellus, Cardiac atrium

Compound | EC50 [nM]
COc1ccc2c(c1)nc(-c1ccccc1)c(=O)n2C[C@H]1CCCN2CCCC[C@@H]12 | 15300

Test system: not listed separately
Assay: Cardioprotective effect in Langendorff perfused guinea pig spontaneously beating […] assessed as intraventicular conduction time at 0.001 uM (RVb = 19 to 24 +/- 1 to 2 ms)
Assay type: functional
Conditions: Cavia porcellus
Outline: as §2

Compound | intraventricular conduction time [ms]
COc1cc(NC(C)=O)c(Cl)cc1C(=O)NC[C@@H]1CCCN2CCCC[C@H]12 | 20

Test system: Heart
Assay: Cardioprotective effect in Langendorff perfused guinea pig spontaneously beating […] assessed as heart rat at 0.1 uM (RVb = 175 to 190 +/- 5 to 11 bpm)
Assay type: functional, Cavia porcellus
Conditions: not given

Compound | Activity [bpm]
COc1cc(NC(C)=O)c(Cl)cc1C(=O)NC[C@@H]1CCCN2CCCC[C@H]12 | 168

Test system: not listed separately
Assay: Cardioprotective effect in Langendorff perfused guinea pig spontaneously beating […] assessed as duration of ventricular action potential at 1 uM (RVb = 140 to 161 +/- 2 to 8 ms)
Assay type: functional, Cavia porcellus, Cardiac ventricle
Conditions: not given
Outline: as §2

Compound | Activity [ms]
COc1cc(NC(C)=O)c(Cl)cc1C(=O)NC[C@@H]1CCCN2CCCC[C@H]12 | 152

Test system: not listed separately
Assay: Cardioprotective effect in Langendorff perfused guinea pig spontaneously beating […] assessed as atrioventicular conduction time at 0.01 uM (RVb = 50 to 55 +/- 1 to 4 ms)
Assay type: functional
Conditions: Cavia porcellus
Outline: as §2

Compound | AV conduction time [ms]
COc1cc(NC(C)=O)c(Cl)cc1C(=O)NC[C@@H]1CCCN2CCCC[C@H]12 | 54

Test system: not listed separately
Assay: Cardioprotective effect in Langendorff perfused guinea pig spontaneously beating […] assessed as intraventicular conduction time at 10 uM (RVb = 19 to 24 +/- 1 to 2 ms)
Assay type: functional
Conditions: Cavia porcellus
Outline: as §2

Compound | intraventricular conduction time [ms]
COc1cc(NC(C)=O)c(Cl)cc1C(=O)NC[C@@H]1CCCN2CCCC[C@H]12 | 22

Test system: not listed separately
Assay: Antiarrhythmic activity in sinusoidal alternating current-induced guinea pig left atrium assessed as increase in current strength at which extra beats occur at 10 uM measured every 30 mins
Assay type: functional, Cavia porcellus, Cardiac atrium
Conditions: not given
Outline: as §1

Compound | Activity [%]
COc1cc(NC(C)=O)c(Cl)cc1C(=O)NC[C@@H]1CCCN2CCCC[C@H]12 | 84

Reference: ChEMBL document CHEMBL1177711, “Novel quinolizidinyl derivatives as antiarrhythmic agents: 2. Further investigation” (J Med Chem, 2010)
